Test results from ChEMBL document CHEMBL3297713, “Discovery, optimization, and biological evaluation of 5-(2-(trifluoromethyl)phenyl)indazoles as a novel class of transient receptor potential A1 (TRPA1) antagonists” (J Med Chem, 2014).
pIC50: −log10 of the molar value.

Experiments:
[1] = molecular target: Transient receptor potential cation channel subfamily A member 1 (Homo sapiens, UniProt O75762); test: Antagonist activity at human TRPA1 expressed in CHO-TREX cells assessed as inhibition of cinnamaldehyde-induced calcium flux incubated 10 mins prior to cinnamaldehyde addition by FLIPR assay relative to control; type: cell-based
In short: (§1)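 TRPA1-expressing CHO-TREX cells, channel expression induced with tetracycline (0.5 µg/mL human, 1 µg/mL mouse or rat). Cells loaded with Fluo4-AM for 90 min at room temperature, washed, then test agent added in HBSS/20 mM HEPES/2.5 mM probenecid/0.1% BSA. Agonist added 10 min later at EC80: human cinnamaldehyde 30 µM, AITC 2.5 µM, dibenzoxazepine-carboxamide 5 nM; rat and mouse cinnamaldehyde 40 µM. FLIPR calcium flux; mean of triplicates fitted to sigmoidal dose-response curves.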

[2] = molecular target: Transient receptor potential cation channel subfamily A member 1 (Rattus norvegicus) (UniProt Q6RI86); test: (§2) Antagonist activity at rat TRPA1 expressed in CHO-TREX cells assessed as inhibition of cinnamaldehyde-induced calcium flux incubated 10 mins prior to cinnamaldehyde addition by FLIPR assay relative to control; type: cell-based; set-up: concentration or dose not given beside the values; in short: as §1
[3] = molecular target: Transient receptor potential cation channel subfamily A member 1 (Rattus norvegicus, UniProt Q6RI86); test: as §2; type: cell-based; in short: as §1
[4] = molecular target: Transient receptor potential cation channel subfamily A member 1 (Mus musculus) (UniProt Q8BLA8); test: (§3) Antagonist activity at mouse TRPA1 expressed in CHO-TREX cells assessed as inhibition of cinnamaldehyde-induced calcium flux incubated 10 mins prior to cinnamaldehyde addition by FLIPR assay relative to control; type: cell-based; set-up: concentration or dose not given beside the values; in short: as §1
[5] = molecular target: Transient receptor potential cation channel subfamily A member 1 (Mus musculus, UniProt Q8BLA8); test: as §3; type: cell-based; in short: as §1
[6] = molecular target: Transient receptor potential cation channel subfamily V member 1 (Homo sapiens, UniProt Q8NER1); test: Antagonist activity at human TRPV1 expressed in CHOK1 cells assessed as inhibition of capsaicin-induced calcium flux incubated 10 mins prior to capsaicin addition by FLIPR assay relative to control; type: cell-based, CHO-K1; conditions: for inhibition: CHO-K1
[7] = molecular target: T1, Transient receptor potential cation channel subfamily V member 3 (Homo sapiens) (UniProt Q8NET8); test: (§4) Antagonist activity at human TRPV3 expressed in CHOK1 cells assessed as inhibition of 2-APB-induced calcium flux incubated 10 mins prior to 2-APB addition by FLIPR assay relative to control; type: cell-based; set-up: concentration or dose not given beside the values; conditions: CHO-K1
T1 sequence (whole entry): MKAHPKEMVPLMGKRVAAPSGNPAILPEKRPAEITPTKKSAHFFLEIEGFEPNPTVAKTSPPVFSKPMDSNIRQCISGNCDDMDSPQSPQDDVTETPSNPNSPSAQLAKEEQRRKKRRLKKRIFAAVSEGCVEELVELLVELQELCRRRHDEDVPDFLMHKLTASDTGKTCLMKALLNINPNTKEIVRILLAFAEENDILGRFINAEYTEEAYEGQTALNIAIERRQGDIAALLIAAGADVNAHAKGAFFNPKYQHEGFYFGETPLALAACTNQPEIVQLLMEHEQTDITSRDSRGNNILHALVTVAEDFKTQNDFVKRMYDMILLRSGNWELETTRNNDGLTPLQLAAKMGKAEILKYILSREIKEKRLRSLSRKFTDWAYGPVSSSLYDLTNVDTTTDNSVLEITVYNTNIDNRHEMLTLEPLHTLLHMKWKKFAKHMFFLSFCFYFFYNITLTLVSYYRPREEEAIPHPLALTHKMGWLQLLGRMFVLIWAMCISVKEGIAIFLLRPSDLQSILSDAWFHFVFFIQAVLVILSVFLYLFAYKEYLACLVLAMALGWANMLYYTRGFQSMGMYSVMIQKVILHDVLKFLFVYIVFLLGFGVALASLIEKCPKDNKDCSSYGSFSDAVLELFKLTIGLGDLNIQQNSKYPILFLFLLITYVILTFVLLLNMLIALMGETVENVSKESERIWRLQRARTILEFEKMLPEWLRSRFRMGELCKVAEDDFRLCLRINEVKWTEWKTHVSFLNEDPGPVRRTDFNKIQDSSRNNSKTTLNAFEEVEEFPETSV

[8] = molecular target: T2, Transient receptor potential cation channel subfamily V member 3 (Homo sapiens, UniProt Q8NET8); test: as §4; type: cell-based, CHO-K1
T2 sequence (Q8NET8 whole entry): T1 sequence (whole entry)

[9] = molecular target: Transient receptor potential cation channel subfamily M member 8 (Homo sapiens, UniProt Q7Z2W7); test: Antagonist activity at human TRPM8 expressed in CHOK1 cells assessed as inhibition of menthol-induced calcium flux incubated 10 mins prior to menthol addition by FLIPR assay relative to control; type: cell-based, CHO-K1; conditions: for inhibition: CHO-K1
CHO-K1 [10] = test: Selectivity ratio of IC50 for human TRPV1 expressed in CHOK1 cells to IC50 for human TRPA1 expressed in CHO-TREX cells; type: cell-based
In short: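 Stable hTRPV1 CHO-K1 and tetracycline-induced (0.5 µg/mL) hTRPA1 CHO-TREX cells were loaded with Fluo4-AM for 90 min at room temperature and read on FLIPR. Antagonist preincubation was 10 min before EC80 agonist: capsaicin 40 nM (TRPV1); cinnamaldehyde 30 µM, AITC 2.5 µM or dibenzoxazepine carboxamide 5 nM (TRPA1). Buffer contained probenecid and BSA. IC50s were fitted from triplicate means of max−min calcium signal.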

CHO-K1 [11] = test: Selectivity ratio of IC50 for human TRPV3 expressed in CHOK1 cells to IC50 for human TRPA1 expressed in CHO-TREX cells; type: cell-based
In short: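 Calcium influx was measured by FLIPR in Fluo4-AM-loaded cells: hTRPV3 CHO-K1 challenged with 40 µM 2-APB, and hTRPA1 CHO-TREX (0.5 µg/mL tetracycline) challenged with 30 µM cinnamaldehyde, 2.5 µM AITC or 5 nM dibenzoxazepine carboxamide, all at EC80. Compounds were added 10 min ahead of agonist in HEPES-buffered HBSS with probenecid. Sigmoidal curves were fitted to triplicate means.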

CHO-K1 [12] = test: Selectivity ratio of IC50 for human TRPM8 expressed in CHOK1 cells to IC50 for human TRPA1 expressed in CHO-TREX cells; type: cell-based
In short: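 FLIPR calcium-flux antagonist assays with Fluo4-AM loading (90 min, room temperature) in HBSS/20 mM HEPES/2.5 mM probenecid/0.1% BSA. Compound added 10 min before agonist at EC80: 40 µM menthol for CHO-K1 hTRPM8; for tetracycline-induced (0.5 µg/mL) CHO-TREX hTRPA1, 30 µM cinnamaldehyde, 2.5 µM AITC or 5 nM dibenzoxazepine carboxamide. Response is maximum minus minimum. IC50s come from sigmoidal fits of triplicate means.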

[13] = Clearance in Wistar rat at 3 mg/kg, iv; type: ADME, organism-based; set-up: dose 3 mg/kg, route intravenous; conditions: in vivo
In short: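 Wistar rats given 3 mg/kg i.v. as a solution in 75% PEG300/25% D5W.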

[14] = Volume of distribution at steady state in Wistar rat at 3 mg/kg, iv; type: ADME, organism-based; set-up: dose 3 mg/kg, route intravenous; conditions: in vivo, read-out: Vdss
[15] = Half life in Wistar rat at 3 mg/kg, iv; type: ADME, organism-based; set-up: dose 3 mg/kg, route intravenous; conditions: in vivo
[16] = AUC in Wistar rat at 10 mg/kg, po; type: ADME, organism-based; set-up: dose 10 mg/kg, route oral; conditions: plasma
In short: (§5)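 Male Wistar rats dosed orally at 10 mg/kg as a suspension in 0.5% methylcellulose/0.5% Tween80.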

[17] = Cmax in Wistar rat at 10 mg/kg, po; type: ADME, organism-based; set-up: dose 10 mg/kg, route oral; conditions: in vivo; in short: as §5
[18] = Tmax in Wistar rat at 10 mg/kg, po; type: ADME, organism-based; set-up: dose 10 mg/kg, route oral; conditions: in vivo; in short: as §5
[19] = Oral bioavailability in Wistar rat at 10 mg/kg; type: ADME, organism-based; conditions: in vivo; in short: as §5

Transient receptor potential cation channel subfamily V member 1, sequence (Q8NER1 whole entry): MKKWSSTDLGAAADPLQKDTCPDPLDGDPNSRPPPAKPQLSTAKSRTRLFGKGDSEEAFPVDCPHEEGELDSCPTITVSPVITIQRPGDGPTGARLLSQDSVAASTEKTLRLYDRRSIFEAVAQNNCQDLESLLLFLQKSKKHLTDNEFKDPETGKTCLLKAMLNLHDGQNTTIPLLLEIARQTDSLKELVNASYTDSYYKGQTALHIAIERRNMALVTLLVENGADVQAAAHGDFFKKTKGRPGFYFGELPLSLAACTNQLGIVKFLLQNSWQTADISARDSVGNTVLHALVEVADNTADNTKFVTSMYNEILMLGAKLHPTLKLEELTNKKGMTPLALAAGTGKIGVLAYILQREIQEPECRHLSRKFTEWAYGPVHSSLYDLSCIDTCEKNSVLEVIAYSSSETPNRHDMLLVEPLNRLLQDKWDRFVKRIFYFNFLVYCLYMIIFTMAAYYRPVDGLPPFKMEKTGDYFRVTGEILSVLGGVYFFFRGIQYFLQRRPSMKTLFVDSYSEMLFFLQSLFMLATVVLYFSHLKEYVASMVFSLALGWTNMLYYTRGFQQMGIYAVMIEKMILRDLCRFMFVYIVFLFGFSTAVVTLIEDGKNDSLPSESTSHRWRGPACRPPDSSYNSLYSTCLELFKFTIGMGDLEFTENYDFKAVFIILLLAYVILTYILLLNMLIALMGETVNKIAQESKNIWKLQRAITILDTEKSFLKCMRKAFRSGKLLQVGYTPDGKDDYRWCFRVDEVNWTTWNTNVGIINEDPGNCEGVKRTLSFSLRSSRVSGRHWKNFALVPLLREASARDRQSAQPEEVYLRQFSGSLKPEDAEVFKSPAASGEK
Transient receptor potential cation channel subfamily A member 1 (Homo sapiens, UniProt O75762), sequence (O75762 whole entry): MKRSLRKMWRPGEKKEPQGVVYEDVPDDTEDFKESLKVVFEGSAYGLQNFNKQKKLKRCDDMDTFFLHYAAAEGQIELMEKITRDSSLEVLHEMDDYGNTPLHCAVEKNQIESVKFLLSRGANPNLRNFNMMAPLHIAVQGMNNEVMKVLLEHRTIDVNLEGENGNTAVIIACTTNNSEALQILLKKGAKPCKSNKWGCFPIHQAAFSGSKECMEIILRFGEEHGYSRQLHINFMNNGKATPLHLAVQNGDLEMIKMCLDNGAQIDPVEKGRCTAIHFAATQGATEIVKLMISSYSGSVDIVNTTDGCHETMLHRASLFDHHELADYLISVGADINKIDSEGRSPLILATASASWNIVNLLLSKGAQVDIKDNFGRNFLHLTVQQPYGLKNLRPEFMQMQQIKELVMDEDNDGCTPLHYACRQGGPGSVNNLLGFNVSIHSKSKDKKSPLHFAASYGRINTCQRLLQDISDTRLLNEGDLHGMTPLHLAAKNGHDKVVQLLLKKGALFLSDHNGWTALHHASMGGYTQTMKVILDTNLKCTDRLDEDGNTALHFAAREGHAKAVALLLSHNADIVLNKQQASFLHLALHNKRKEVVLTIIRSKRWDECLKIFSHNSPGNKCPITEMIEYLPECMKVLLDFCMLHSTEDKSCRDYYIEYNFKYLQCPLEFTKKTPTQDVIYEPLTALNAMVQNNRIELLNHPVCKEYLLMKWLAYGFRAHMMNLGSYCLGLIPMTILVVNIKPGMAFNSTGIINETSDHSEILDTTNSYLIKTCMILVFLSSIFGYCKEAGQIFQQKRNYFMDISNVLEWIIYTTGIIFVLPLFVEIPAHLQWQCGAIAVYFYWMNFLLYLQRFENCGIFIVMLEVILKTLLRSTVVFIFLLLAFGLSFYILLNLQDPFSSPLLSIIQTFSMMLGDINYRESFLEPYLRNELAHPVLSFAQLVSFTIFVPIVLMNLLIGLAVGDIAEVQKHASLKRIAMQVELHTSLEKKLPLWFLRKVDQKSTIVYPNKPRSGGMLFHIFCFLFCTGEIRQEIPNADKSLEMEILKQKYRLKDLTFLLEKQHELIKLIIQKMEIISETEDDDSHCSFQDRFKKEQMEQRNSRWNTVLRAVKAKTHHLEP
Transient receptor potential cation channel subfamily A member 1 (Mus musculus, UniProt Q8BLA8), sequence (Q8BLA8 whole entry): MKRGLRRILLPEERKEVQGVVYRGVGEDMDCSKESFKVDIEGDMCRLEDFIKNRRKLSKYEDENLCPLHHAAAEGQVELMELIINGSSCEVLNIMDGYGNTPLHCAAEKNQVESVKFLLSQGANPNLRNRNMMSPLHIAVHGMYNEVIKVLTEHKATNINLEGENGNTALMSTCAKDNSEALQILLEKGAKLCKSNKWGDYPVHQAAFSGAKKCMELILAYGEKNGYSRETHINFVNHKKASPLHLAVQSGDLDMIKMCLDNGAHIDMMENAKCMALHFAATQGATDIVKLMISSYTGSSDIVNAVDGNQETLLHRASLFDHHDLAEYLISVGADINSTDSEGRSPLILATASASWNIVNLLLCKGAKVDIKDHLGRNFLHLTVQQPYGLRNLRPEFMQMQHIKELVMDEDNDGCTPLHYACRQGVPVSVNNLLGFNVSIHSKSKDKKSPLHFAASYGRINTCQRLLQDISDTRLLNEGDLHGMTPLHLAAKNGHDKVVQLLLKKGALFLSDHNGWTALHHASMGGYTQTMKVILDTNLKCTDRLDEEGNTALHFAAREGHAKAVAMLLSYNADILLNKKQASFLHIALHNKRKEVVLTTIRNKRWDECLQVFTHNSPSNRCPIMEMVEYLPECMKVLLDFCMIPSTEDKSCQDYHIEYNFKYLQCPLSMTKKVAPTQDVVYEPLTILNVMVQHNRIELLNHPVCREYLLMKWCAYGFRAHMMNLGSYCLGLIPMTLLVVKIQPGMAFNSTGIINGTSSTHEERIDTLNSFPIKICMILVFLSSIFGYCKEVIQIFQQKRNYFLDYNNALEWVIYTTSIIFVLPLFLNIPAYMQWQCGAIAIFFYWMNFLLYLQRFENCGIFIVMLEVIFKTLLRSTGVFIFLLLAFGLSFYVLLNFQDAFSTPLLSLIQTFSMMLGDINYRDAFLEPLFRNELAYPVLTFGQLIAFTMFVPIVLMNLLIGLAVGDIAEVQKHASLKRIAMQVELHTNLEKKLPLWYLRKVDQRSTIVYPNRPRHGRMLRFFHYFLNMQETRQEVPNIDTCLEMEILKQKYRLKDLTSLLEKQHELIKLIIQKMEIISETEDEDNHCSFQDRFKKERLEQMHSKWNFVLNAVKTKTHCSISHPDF
Transient receptor potential cation channel subfamily A member 1 (Mus musculus), sequence (Q8BLA8 whole entry): as above
Transient receptor potential cation channel subfamily A member 1 (Rattus norvegicus), sequence (Q6RI86 whole entry): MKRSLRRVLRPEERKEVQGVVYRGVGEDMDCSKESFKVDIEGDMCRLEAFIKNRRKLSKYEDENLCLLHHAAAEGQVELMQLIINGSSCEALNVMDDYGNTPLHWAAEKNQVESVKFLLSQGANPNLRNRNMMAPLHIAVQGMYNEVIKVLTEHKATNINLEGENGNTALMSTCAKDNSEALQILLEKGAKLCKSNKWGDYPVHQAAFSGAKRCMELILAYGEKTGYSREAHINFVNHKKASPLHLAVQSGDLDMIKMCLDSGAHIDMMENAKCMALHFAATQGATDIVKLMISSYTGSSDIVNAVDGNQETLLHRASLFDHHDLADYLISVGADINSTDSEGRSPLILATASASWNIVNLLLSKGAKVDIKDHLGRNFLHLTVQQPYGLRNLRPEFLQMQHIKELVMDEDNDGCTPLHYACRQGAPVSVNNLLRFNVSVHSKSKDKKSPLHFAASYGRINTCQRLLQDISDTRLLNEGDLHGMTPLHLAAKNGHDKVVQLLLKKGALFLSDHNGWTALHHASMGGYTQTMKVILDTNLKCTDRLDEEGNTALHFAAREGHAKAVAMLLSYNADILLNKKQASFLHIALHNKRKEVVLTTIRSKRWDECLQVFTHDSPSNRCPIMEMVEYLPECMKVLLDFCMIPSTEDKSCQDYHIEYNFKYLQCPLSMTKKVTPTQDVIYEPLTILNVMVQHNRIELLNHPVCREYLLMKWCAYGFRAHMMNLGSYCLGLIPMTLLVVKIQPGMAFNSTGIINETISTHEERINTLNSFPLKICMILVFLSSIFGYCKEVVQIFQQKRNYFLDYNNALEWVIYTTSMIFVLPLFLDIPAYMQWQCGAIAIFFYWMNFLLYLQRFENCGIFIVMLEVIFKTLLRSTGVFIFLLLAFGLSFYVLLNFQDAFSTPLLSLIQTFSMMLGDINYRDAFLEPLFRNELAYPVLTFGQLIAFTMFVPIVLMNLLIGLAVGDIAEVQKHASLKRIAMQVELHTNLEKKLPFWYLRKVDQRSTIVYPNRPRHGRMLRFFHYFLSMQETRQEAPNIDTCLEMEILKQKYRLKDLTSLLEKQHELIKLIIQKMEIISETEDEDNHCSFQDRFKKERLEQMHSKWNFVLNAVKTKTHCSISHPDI
Transient receptor potential cation channel subfamily A member 1 (Rattus norvegicus, UniProt Q6RI86), sequence (Q6RI86 whole entry): as above

Clc1ccccc1-c1ccc2[nH]ncc2c1
pIC50 [1]: 5.91 | inhibition [1]: 91%

Fc1c(-c2ccccc2C(F)(F)F)ccc2[nH]ncc12
pIC50 [1]: 6.53 | inhibition [1]: 97%

FC(F)(F)c1ccccc1-c1cc2cn[nH]c2cc1Cl
pIC50 [1]: 7.62 | inhibition [1]: 98% | inhibition [2]: 98% | pIC50 [3]: 6.77 | inhibition [4]: 100% | pIC50 [5]: 7.03 | pIC50 [6]: 4.78 | inhibition [6]: 70% | inhibition [7]: 0% | pIC50 [8]: < 4.52 | pIC50 [9]: 4.77 | inhibition [9]: 71% | Ratio IC50 (CHO-K1 [10]): > 100 | Ratio IC50 (CHO-K1 [11]): > 100 | Ratio IC50 (CHO-K1 [12]): > 100 | clearance [13]: 13.6 mL/min/kg | Vd [14]: 1.65 L/kg | half-life [15]: 3.4 h | AUC [16]: 26.2 µM·h | Cmax [17]: 6.05 µM | Tmax [18]: 0.5 h | bioavailability [19]: 63%

FC(F)(F)Oc1cc2[nH]ncc2cc1-c1ccccc1C(F)(F)F
pIC50 [1]: 7.44 | inhibition [1]: 99% | inhibition [2]: 100% | pIC50 [3]: 6.20 | inhibition [4]: 100% | pIC50 [5]: 6.60 | pIC50 [6]: 4.94 | inhibition [6]: 78% | inhibition [7]: 22% | pIC50 [8]: < 4.52 | pIC50 [9]: 5.19 | inhibition [9]: 100% | Ratio IC50 (CHO-K1 [10]): > 100 | Ratio IC50 (CHO-K1 [11]): > 100 | Ratio IC50 (CHO-K1 [12]): > 100

Fc1cc2[nH]ncc2cc1-c1ccccc1C(F)(F)F
pIC50 [1]: 7.32 | inhibition [1]: 98%

COCc1cc2[nH]ncc2cc1-c1ccccc1C(F)(F)F
pIC50 [1]: 6.85 | inhibition [1]: 97%

Fc1ccccc1-c1ccc2[nH]ncc2c1
pIC50 [1]: 5.40 | inhibition [1]: 68%

CC(C)Oc1cc2[nH]ncc2cc1-c1ccccc1C(F)(F)F
pIC50 [1]: 6.01 | inhibition [1]: 97%

CCOc1cc2[nH]ncc2cc1-c1ccccc1C(F)(F)F
pIC50 [1]: 7.41 | inhibition [1]: 97%

CC(C)(C)c1ccccc1-c1ccc2[nH]ncc2c1
pIC50 [1]: 5.47 | inhibition [1]: 96%

CCc1ccccc1-c1ccc2[nH]ncc2c1
pIC50 [1]: 6.23 | inhibition [1]: 96%

FC(F)c1cc2[nH]ncc2cc1-c1ccccc1C(F)(F)F
pIC50 [1]: 6.99 | inhibition [1]: 100%

CNC(=O)c1cc2[nH]ncc2cc1-c1ccccc1C(F)(F)F
pIC50 [1]: < 4.52

Cn1ncc2cc(-c3ccccc3C(F)(F)F)ccc21
pIC50 [1]: 5.13 | inhibition [1]: 98%

Fc1ccc(-c2ccc3[nH]ncc3c2)c(C(F)(F)F)c1
pIC50 [1]: 4.52

N#Cc1cc2[nH]ncc2cc1-c1ccccc1C(F)(F)F
pIC50 [1]: 6.89 | inhibition [1]: 100%

Cc1ccccc1-c1ccc2[nH]ncc2c1
pIC50 [1]: 5.11 | inhibition [1]: 78%
